Consider 5 substances from article PMC2749063 (Current eye research, 2009).

In experiment [1] the test system is HSV-1. Kind of experiment: TOTO-1 assay, HSV-1 envelope/capsid integrity. As to conditions: 5 hours at 37°C. Also on record: species or system herpes simplex virus type 1. Put shortly: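 HSV-1 McKrae grown in Vero cells. Test compound (2-500 μg/ml) incubated with or without virus (~5 × 10⁴ PFU/ml), 5 h, 37°C. Mixture added to 120 nM TOTO-1 in tryptone-saline pH 8.0; fluorescence read at 485/20 nm excitation, 516/20 nm emission. Signal = raw minus peptide- and virus-derived fluorescence; adenovirus DNA standards. Run in duplicate; repeated at least twice on different days.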

A further experiment deals with Ad3. Kind of experiment: Direct viral time kill assay, Ad3. Type of experiment: cell-based, adenovirus. As to conditions: Ad3, 500 μg/ml peptide, 4 hours; ANOVA p = 0.008. Put shortly:
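Ad3 reference strain grown in A549 cells. Peptide stock in sterile water, diluted in tryptone-saline (pH 5.5). Final mix: 500 μg/ml peptide with ~10⁴ PFU/ml virus, or tryptone-saline control, at 37°C. At 1 and 4 h, aliquots diluted in ice-cold medium with 10% FBS, then plated on A549 monolayers (37°C, 5% CO₂). After 8-9 days, gentian violet-stained plaques counted as PFU/ml. Log₁₀ titers by ANOVA/Fisher; 7 repeats.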

Experiment [2] has as its system Ad5. Kind of experiment: Direct viral time kill assay, Ad5. As to conditions: Ad5, 500 μg/ml peptide; for inhibition of Ad5 vs tryptone-saline control (in words): 4 hours, ANOVA p < 0.001. In kind it is cell-based, adenovirus. Put shortly:
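Ad5 clinical isolate grown in A549 cells. Peptide stock in sterile water, diluted in tryptone-saline (pH 5.5); mixed with virus to 500 μg/ml final, ~10⁴ PFU/ml; 37°C water bath. Aliquot at 1 h quenched in ice-cold medium with 10% FBS, diluted, plated on A549 monolayers (37°C, 5% CO₂). Gentian violet stain at 7 days, plaques counted, titer as PFU/ml; 7 repeats; log₁₀ ANOVA, Fisher comparisons.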

In experiment [3] the test system is HSV-1. In words: Increasing Concentration Direct Inhibition Assay, HSV-1. In kind it is cell-based, herpes simplex virus type 1. Put shortly: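 HSV-1 McKrae strain, grown in Vero cells. Virus incubated with test compound at a range of concentrations in tryptone-saline. Titers were determined by plaque assay. Each concentration has its own tryptone-saline control. Log reduction is the mean titer difference between treated virus and that control.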

In experiment [4] the test system is Ad5. Kind of experiment: TOTO-1 assay, Ad5 capsid integrity. Set-up: species or system adenovirus. As to conditions: 5 hours at 37°C; for TOTO-1 fluorescence / Ad5 capsid integrity (in words): Ad5, peptide 10-500 μg/ml.
For experiment [5], the system named is Ad5. In words: Increasing Concentration Direct Inhibition Assay, Ad5. In kind it is cell-based, adenovirus.
For the next experiment, the system named is bacteria. As to conditions: cited from earlier work.

Entries after “also recorded” stand apart in the source; their conditions may differ. Like-named read-outs stand apart in the source and are kept apart here. Ends that are not written are not given here.

With “NQGRHFCGGALIHARFVMTAASCFQ (cysteine pairing not given here) [Peptide A]”, in the experiment with HSV-1 [1] (HSV-1, peptide 10 to 100 μg/ml), the “TOTO-1 fluorescence with HSV-1 between 10 and 100 μg/ml (in words)” value is recorded as “no increase in fluorescence”. In the experiment on HSV-1 [1] (HSV-1, peptide 100 to 500 μg/ml), the “TOTO-1 fluorescence with HSV-1 from 100 to 500 μg/ml (in words)” value is “increasing fluorescence”. Besides, the “inhibition of Ad3 vs tryptone-saline control (in words)” value in the experiment with Ad3 is listed as “statistically-significant reduction in viral titers”. The “inhibition of Ad5 at 1 hour (in words)” value with Ad5 [2] (1 hour incubation, data not shown) is given as “significantly inhibited”. In addition, the “inhibition of Ad5 vs tryptone-saline control (in words)” value with Ad5 [2] was “significantly greater inhibitory activity than the tryptone-saline control”. Further, the initial inhibitory concentration was 50 µg/mL in the experiment on HSV-1 [3] (HSV-1, 4 hours incubation) and 50 µg/mL in the experiment on Ad5 [5] (Ad5, 4 hours incubation). In addition, the “inhibitory effect (log reduction of viral titers) above 100 μg/ml” value is reported as about 2 log reductions in the experiment with HSV-1 [3] (HSV-1, peptide above 100 μg/ml (up to 750 μg/ml), 4 hours incubation) and about 2 log reductions in the experiment on Ad5 [5] (Ad5, peptide above 100 μg/ml (up to 750 μg/ml), 4 hours incubation). For the same substance, the “increase in TOTO-1 fluorescence” value in the experiment on Ad5 [4] (Ad5, peptide 500 μg/ml, 120 nM TOTO-1) was 65-85%. Further, the “TOTO-1 fluorescence / Ad5 capsid integrity (in words)” value with Ad5 [4] was “dose-dependent increase in TOTO-1 fluorescence”.
For the substance “Asn-Gln-------------Gly-Arg-His-Phe-Cys-Gly-Gly-Ala-Leu-Ile-His-Ala-Arg-Phe-Val-Met-Thr-Ala-Ala-Ser-Ser-Phe-Gln [Peptide C]”, the “inhibition of Ad3 vs tryptone-saline control (in words)” value in the experiment on Ad3 is recorded as “statistically-significant reduction in viral titers”.
Turning to NQGRHFSGGALIHARFVMTAASCFQ [Peptide B], the “inhibition of Ad3 vs tryptone-saline control (in words)” value in the experiment with Ad3 is on record as “statistically-significant reduction in viral titers”. Moreover, the “inhibition of Ad5 vs tryptone-saline control (in words)” value in the experiment on Ad5 [2] is given as “significantly greater inhibitory activity than the tryptone-saline control”.
As to “IQSPAGQSRCGGFLVREDFVLTAAHCWG (cysteine pairing not given here) [Cathepsin G20-47 peptide, reference compound]”, the “antibacterial activity (in words)” value in the experiment with bacteria is reported as “negligible antibacterial activity”. In the experiment on Ad5 [4], the “TOTO-1 fluorescence / Ad5 capsid integrity (in words)” value is reported as “minimal fluorescence; also recorded: no disruptive effect on Ad5 capsid integrity”.
Turning to “Asn-Gln-------------Gly-Arg-His-Phe-Ser-Gly-Gly-Ala-Leu-Ile-His-Ala-Arg-Phe-Val-Met-Thr-Ala-Ala-Ser-Ser-Phe-Gln [Peptide D]”, the “inhibition of Ad3 vs tryptone-saline control (in words)” value in the experiment with Ad3 is “statistically-significant reduction in viral titers”. Further, the “antibacterial activity (in words)” value in the experiment with bacteria (ref Previous studies) was “inactive”.
